Experimental data published in ChEMBL document CHEMBL4229382, “Phenylthiazoles with tert-Butyl side chain: Metabolically stable with anti-biofilm activity” (Eur J Med Chem, 2018).
Values after ≈ are worked out from the molar mass of the structure shown. Active and inactive are the calls of the source. The rule behind the calls is not given here.

What was measured:
Enterococcus faecium [1] = assay: Antibacterial activity against vancomycin-resistant Enterococcus faecium ATCC 700221 after 18 hrs by broth microdilution assay; assay type: functional; details: ATCC 700221, 18 h
Outline: (§1)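 Broth microdilution: inoculum from 0.5 McFarland suspension diluted to about 5 × 10^5 CFU/mL. Media were cation-adjusted Mueller-Hinton broth for staphylococci, brain heart infusion for E. faecium, and tryptone soya broth for E. faecalis, S. pneumoniae and L. monocytogenes.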

Staphylococcus aureus [2] = assay: Antibacterial activity against methicillin-sensitive Staphylococcus aureus ATCC 6538 after 18 hrs by broth microdilution assay; assay type: functional; details: ATCC 6538, 18 h; outline: as §1
Staphylococcus aureus [3] = assay: Inhibition of biofilm formation in methicillin-resistant Staphylococcus aureus NRS384 USA300 at 2 times MIC after 24 hrs by crystal violet staining-based spectrophotometric analysis relative to control; design: scale not given: the % may be the effect or the level left
[4] = test system: Staphylococcus epidermidis; assay: Antibacterial activity against methicillin-resistant Staphylococcus epidermidis NRS101 after 18 hrs by broth microdilution assay; assay type: functional; details: NRS101, 18 h; outline: as §1
Staphylococcus aureus [5] = assay: Inhibition of biofilm formation in methicillin-resistant Staphylococcus aureus NRS384 USA300 after 24 hrs by crystal violet staining-based spectrophotometric analysis
Enterococcus faecium [6] = assay: Bactericidal activity against vancomycin-resistant Enterococcus faecium ATCC 700221 incubated fo 18 hrs followed by re-plating on tryptic soy agar plates at 37 degC for 18 hrs by broth microdilution assay; details: ATCC 700221, 18 h
Caco-2 = assay: Cytotoxicity against human Caco2 cells at 32 ug/ml after 2 hrs by MTS assay; assay type: cell-based; details: caco-2, 2 h
Outline: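 Caco-2 cells grown in DMEM with 20% FBS, non-essential amino acids and penicillin-streptomycin, 37 °C, 5% CO2; exposed in triplicate to compounds (16, 32, 64 µg/mL) for 2 h; MTS added, 4 h further incubation, OD490 read; viability as percent of DMSO-treated controls; two independent experiments.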

[7] = test system: Staphylococcus epidermidis; assay: Bactericidal activity against methicillin-resistant Staphylococcus epidermidis NRS101 incubated fo 18 hrs followed by re-plating on tryptic soy agar plates at 37 degC for 18 hrs by broth microdilution assay; assay type: functional; details: NRS101, 18 h
Staphylococcus aureus [8] = assay: Antibacterial activity against methicillin-resistant Staphylococcus aureus NRS123 USA400 assessed as reduction in bacterial growth after 2 to 4 hrs by time kill assay; assay type: functional, organism-based
Outline: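 Samples taken at 0, 2, 4, 6, 8, 12 and 24 h were serially diluted in PBS, plated on TSA and incubated ≥18 h for viable CFU/mL. DMSO was the negative control; two independent experiments.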

Staphylococcus aureus [9] = assay: Antibacterial activity against methicillin-resistant Staphylococcus aureus NRS384 USA300 after 18 hrs by broth microdilution assay; assay type: functional; details: NRS384 USA300, 18 h; outline: as §1
Staphylococcus aureus [10] = assay: Antibacterial activity against methicillin-resistant Staphylococcus aureus NRS385 after 18 hrs by broth microdilution assay; assay type: functional; details: NRS385, 18 h; outline: as §1
Staphylococcus aureus [11] = assay: Antibacterial activity against methicillin-resistant Staphylococcus aureus 2658 RCMB after 18 hrs by broth microdilution assay; assay type: functional; outline: as §1
[12] = Safety index, ratio of cytotoxicity against human Caco2 cells at 32 ug/ml after 2 hrs by MTS assay to antibacterial activity against methicillin-resistant Staphylococcus aureus; assay type: toxicity, cell-based; details: Caco-2 cells
Enterococcus faecalis = assay: Antibacterial activity against vancomycin-resistant Enterococcus faecalis ATCC 51299 after 18 hrs by broth microdilution assay; assay type: functional; details: ATCC 51299, 18 h; outline: as §1
Staphylococcus aureus [13] = assay: Inhibition of biofilm formation in methicillin-resistant Staphylococcus aureus NRS384 USA300 at 1 time MIC after 24 hrs by crystal violet staining-based spectrophotometric analysis relative to control; design: scale not given: the % may be the effect or the level left
Staphylococcus aureus [14] = assay: Bactericidal activity against methicillin-sensitive Staphylococcus aureus ATCC 6538 incubated fo 18 hrs followed by re-plating on tryptic soy agar plates at 37 degC for 18 hrs by broth microdilution assay; assay type: functional; details: ATCC 6538, 18 h
Staphylococcus aureus [15] = assay: Antibacterial activity against methicillin-resistant Staphylococcus aureus NRS119 after 18 hrs by broth microdilution assay; assay type: functional; details: NRS119, 18 h; outline: as §1
Staphylococcus aureus [16] = assay: Bactericidal activity against vancomycin-resistant Staphylococcus aureus VRS12 incubated fo 18 hrs followed by re-plating on tryptic soy agar plates at 37 degC for 18 hrs by broth microdilution assay; assay type: functional; details: VRS12, 18 h
Listeria monocytogenes [17] = assay: Antibacterial activity against Listeria monocytogenes ATCC 19111 after 18 hrs by broth microdilution assay; assay type: functional; details: ATCC 19111, 18 h
Staphylococcus aureus [18] = assay: Bactericidal activity against methicillin-resistant Staphylococcus aureus NRS385 incubated fo 18 hrs followed by re-plating on tryptic soy agar plates at 37 degC for 18 hrs by broth microdilution assay; assay type: functional; details: NRS385, 18 h
Staphylococcus aureus [19] = assay: Bactericidal activity against methicillin-resistant Staphylococcus aureus NRS119 incubated fo 18 hrs followed by re-plating on tryptic soy agar plates at 37 degC for 18 hrs by broth microdilution assay; assay type: functional; details: NRS119, 18 h
Staphylococcus aureus [20] = assay: Bactericidal activity against vancomycin-resistant Staphylococcus aureus VRS10 incubated fo 18 hrs followed by re-plating on tryptic soy agar plates at 37 degC for 18 hrs by broth microdilution assay; assay type: functional; details: VRS10, 18 h
Staphylococcus aureus [21] = assay: Antibacterial activity against vancomycin-resistant Staphylococcus aureus VRS12 after 18 hrs by broth microdilution assay; assay type: functional; details: VRS12, 18 h; outline: as §1
Staphylococcus aureus [22] = assay: Bactericidal activity against methicillin-resistant Staphylococcus aureus NRS384 USA300 incubated fo 18 hrs followed by re-plating on tryptic soy agar plates at 37 degC for 18 hrs by broth microdilution assay; assay type: functional; details: NRS384 USA300, 18 h
Staphylococcus aureus [23] = assay: Antibacterial activity against methicillin-resistant Staphylococcus aureus NRS123 USA400 after 18 hrs by broth microdilution assay; assay type: functional; details: NRS123 USA400, 18 h; outline: as §1
Staphylococcus aureus [24] = assay: Antibacterial activity against methicillin-sensitive Staphylococcus aureus NRS107 after 18 hrs by broth microdilution assay; assay type: functional; details: NRS107, 18 h; outline: as §1
Staphylococcus aureus [25] = assay: Antibacterial activity against methicillin-resistant Staphylococcus aureus NRS386 after 18 hrs by broth microdilution assay; assay type: functional; details: NRS386, 18 h; outline: as §1
Staphylococcus aureus [26] = assay: Bactericidal activity against methicillin-sensitive Staphylococcus aureus NRS107 incubated fo 18 hrs followed by re-plating on tryptic soy agar plates at 37 degC for 18 hrs by broth microdilution assay; assay type: functional; details: NRS107, 18 h
Staphylococcus aureus [27] = assay: Antibacterial activity against vancomycin-resistant Staphylococcus aureus VRS10 after 18 hrs by broth microdilution assay; assay type: functional; details: VRS10, 18 h; outline: as §1
Listeria monocytogenes [28] = assay: Bactericidal activity against Listeria monocytogenes ATCC 19111 incubated fo 18 hrs followed by re-plating on tryptic soy agar plates at 37 degC for 18 hrs by broth microdilution assay; assay type: functional; details: ATCC 19111, 18 h
Staphylococcus aureus [29] = assay: Bactericidal activity against methicillin-resistant Staphylococcus aureus NRS386 incubated fo 18 hrs followed by re-plating on tryptic soy agar plates at 37 degC for 18 hrs by broth microdilution assay; assay type: functional; details: NRS386, 18 h
Staphylococcus aureus [30] = assay: Bactericidal activity against methicillin-resistant Staphylococcus aureus NRS123 USA400 incubated fo 18 hrs followed by re-plating on tryptic soy agar plates at 37 degC for 18 hrs by broth microdilution assay; assay type: functional; details: NRS123 USA400, 18 h

Cc1nc(-c2ccc(C(C)(C)C)cc2)sc1-c1ccnc(NC(=N)N2CCOCC2)n1
MIC (Enterococcus faecium [1]): 4 µg/mL (≈ 9.16 µM) | MIC (Staphylococcus aureus [2]): 4 µg/mL (≈ 9.16 µM) | Activity (Staphylococcus aureus [3]): 28.3% | MIC [4]: 4 µg/mL (≈ 9.16 µM) | inhibition (Staphylococcus aureus [5]): Dose-dependent effect | MBC (Enterococcus faecium [6]): 8 µg/mL (≈ 18.3 µM) | Activity (Caco-2): Non-Toxic | MBC [7]: 4 µg/mL (≈ 9.16 µM) | Activity (Staphylococcus aureus [8]): Active | MIC (Staphylococcus aureus [9]): 4 µg/mL (≈ 9.16 µM) | MIC (Staphylococcus aureus [10]): 4 µg/mL (≈ 9.16 µM) | MIC (Staphylococcus aureus [11]): 1.17 µg/mL (≈ 2.68 µM) | selectivity ratio at 2 h, 32 ug/ml [12]: 8 to 30 | MIC (Enterococcus faecalis): 4 µg/mL (≈ 9.16 µM) | Activity (Staphylococcus aureus [13]): 18.1%

Cc1nc(-c2ccc(C(C)(C)C)cc2)sc1-c1ccnc(N2CC(O)C2)n1
MIC (Staphylococcus aureus [11]): 6.25 µg/mL (≈ 16.4 µM)

Cc1nc(-c2ccc(C(C)(C)C)cc2)sc1-c1ccnc(N)n1
MIC (Staphylococcus aureus [11]): 6.25 µg/mL (≈ 19.3 µM)

CNc1nccc(-c2sc(-c3ccc(C(C)(C)C)cc3)nc2C)n1
MIC (Staphylococcus aureus [11]): 25 µg/mL (≈ 73.9 µM)

Cc1nc(-c2ccc(C(C)(C)C)cc2)sc1-c1ccnc(NC(=N)N(C)C)n1
MIC (Enterococcus faecium [1]): 8 µg/mL (≈ 20.3 µM) | MBC (Staphylococcus aureus [14]): 8 µg/mL (≈ 20.3 µM) | MIC (Staphylococcus aureus [15]): 8 µg/mL (≈ 20.3 µM) | MBC (Staphylococcus aureus [16]): 8 µg/mL (≈ 20.3 µM) | MIC (Listeria monocytogenes [17]): 8 µg/mL (≈ 20.3 µM) | MIC (Staphylococcus aureus [2]): 8 µg/mL (≈ 20.3 µM) | MBC (Staphylococcus aureus [18]): 8 µg/mL (≈ 20.3 µM) | Activity (Staphylococcus aureus [3]): 48.2% | MIC [4]: 8 µg/mL (≈ 20.3 µM) | MBC (Staphylococcus aureus [19]): 8 µg/mL (≈ 20.3 µM) | inhibition (Staphylococcus aureus [5]): Dose-dependent effect | MBC (Enterococcus faecium [6]): 16 µg/mL (≈ 40.6 µM) | Activity (Caco-2): Toxic | MBC (Staphylococcus aureus [20]): 8 µg/mL (≈ 20.3 µM) | MIC (Staphylococcus aureus [21]): 8 µg/mL (≈ 20.3 µM) | MBC (Staphylococcus aureus [22]): 8 µg/mL (≈ 20.3 µM) | MIC (Staphylococcus aureus [23]): 8 µg/mL (≈ 20.3 µM) | MBC [7]: 8 µg/mL (≈ 20.3 µM) | Activity (Staphylococcus aureus [8]): Active | MIC (Staphylococcus aureus [24]): 8 µg/mL (≈ 20.3 µM) | MIC (Staphylococcus aureus [9]): 8 µg/mL (≈ 20.3 µM) | MIC (Staphylococcus aureus [10]): 8 µg/mL (≈ 20.3 µM) | MIC (Staphylococcus aureus [25]): 8 µg/mL (≈ 20.3 µM) | MIC (Staphylococcus aureus [11]): 1.17 µg/mL (≈ 2.97 µM) | MBC (Staphylococcus aureus [26]): 8 µg/mL (≈ 20.3 µM) | MIC (Enterococcus faecalis): 8 µg/mL (≈ 20.3 µM) | MIC (Staphylococcus aureus [27]): 8 µg/mL (≈ 20.3 µM) | MBC (Listeria monocytogenes [28]): 8 µg/mL (≈ 20.3 µM) | Activity (Staphylococcus aureus [13]): 35.5% | MBC (Staphylococcus aureus [29]): 8 µg/mL (≈ 20.3 µM) | MBC (Staphylococcus aureus [30]): 8 µg/mL (≈ 20.3 µM)

Cc1nc(-c2ccc(C(C)(C)C)cc2)sc1-c1ccnc(N2CCC2)n1
MIC (Staphylococcus aureus [11]): > 50 µg/mL

Cc1nc(-c2ccc(C(C)(C)C)cc2)sc1-c1ccnc(N2CCOCC2)n1
MIC (Staphylococcus aureus [11]): 25 µg/mL (≈ 63.4 µM)

Cc1nc(-c2ccc(C(C)(C)C)cc2)sc1-c1ccnc(NC2CCCCC2)n1
MIC (Staphylococcus aureus [11]): > 50 µg/mL

Cc1nc(-c2ccc(C(C)(C)C)cc2)sc1-c1ccnc(NN)n1
MIC (Staphylococcus aureus [11]): 1.56 µg/mL (≈ 4.6 µM)

Cc1nc(-c2ccc(C(C)(C)C)cc2)sc1-c1ccnc(N(C)C)n1
MIC (Staphylococcus aureus [11]): > 50 µg/mL

CC(=O)NC[C@H]1CN(c2ccc(N3CCOCC3)c(F)c2)C(=O)O1 [LINEZOLID]
MBC (Staphylococcus aureus [14]): 16 µg/mL (≈ 47.4 µM) | MBC (Staphylococcus aureus [16]): 64 µg/mL (≈ 190 µM) | MIC (Staphylococcus aureus [2]): 1 µg/mL (≈ 2.96 µM) | MBC (Staphylococcus aureus [18]): 16 µg/mL (≈ 47.4 µM) | MBC (Staphylococcus aureus [19]): > 64 µg/mL | MBC (Staphylococcus aureus [20]): 64 µg/mL (≈ 190 µM) | MIC (Staphylococcus aureus [21]): 1 µg/mL (≈ 2.96 µM) | MBC (Staphylococcus aureus [22]): 32 µg/mL (≈ 94.9 µM) | MIC (Staphylococcus aureus [23]): 1 µg/mL (≈ 2.96 µM) | MIC (Staphylococcus aureus [24]): 1 µg/mL (≈ 2.96 µM) | MIC (Staphylococcus aureus [9]): 1 µg/mL (≈ 2.96 µM) | MBC (Staphylococcus aureus [26]): 16 µg/mL (≈ 47.4 µM) | MIC (Staphylococcus aureus [27]): 1 µg/mL (≈ 2.96 µM) | MBC (Staphylococcus aureus [29]): 64 µg/mL (≈ 190 µM) | MBC (Staphylococcus aureus [30]): 32 µg/mL (≈ 94.9 µM)
